What all share (type): functional
Common to all, as to set-up: scale not given: the % may be the effect or the level left

Test [1] has as its system Rattus norvegicus. Description: Hypolipidemic activity in COBBS-CD rat assessed as reduction in serum sterol level at 0.1% administered with chow diet after 5 days relative to control. Put shortly: (§1)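 Male COBBS-CD rats, four per treated group and eight per control group. The compound was mixed into ground rat chow at 0.1, 0.03 or 0.01% w/w (about 100, 30 and 10 mg/kg). Control chow received only the mixing solvent (methanol-chloroform 1:3 v/v). Food and water were ad libitum for 5 days, then rats were decapitated and blood collected. Serum sterols were measured by an automated method and expressed relative to controls; ± values are SD.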

The subject of test [2] is Rattus norvegicus. The experiment in a line: Hypolipidemic activity in COBBS-CD rat assessed as reduction in serum sterol level at 0.03% administered with chow diet after 5 days relative to control. Put shortly:
as §1

Test [3] has as its system Rattus norvegicus. Description: Hypolipidemic activity in COBBS-CD rat assessed as reduction in serum sterol level at 0.01% administered with chow diet after 5 days relative to control. In short, it runs like this: as §1
In test [4] the test system is Rattus norvegicus. Description: Hypolipidemic activity in COBBS-CD rat assessed as reduction in serum triglyceride level at 0.1% administered with chow diet after 5 days relative to control. In short, it runs like this:
(§2)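 The compound was given in ground chow at 0.1, 0.03 or 0.01% w/w (about 100, 30 and 10 mg/kg) to male COBBS-CD rats (n=4; solvent-chow controls n=8) for 5 days ad libitum. Rats were killed by decapitation and blood collected. Serum triglycerides were assayed by an automated method and compared with controls; ± values are SD.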

The subject of test [5] is Rattus norvegicus. Description: Hypolipidemic activity in COBBS-CD rat assessed as reduction in serum triglyceride level at 0.03% administered with chow diet after 5 days relative to control. In short, it runs like this:
as §2

The test system of test [6] is Rattus norvegicus. Description: Hypolipidemic activity in COBBS-CD rat assessed as reduction in serum triglyceride level at 0.01% administered with chow diet after 5 days relative to control. Put shortly:
as §2

As to `COC(=O)C(Oc1ccc(Cl)cc1)c1ccc(Oc2ccc(S(C)(=O)=O)cc2)cc1` (stereo not drawn), the Activity in the test on Rattus norvegicus [1] is reported as 15%; in the test with Rattus norvegicus [2], -1%; in the test on Rattus norvegicus [3] it was 8%; in the test on Rattus norvegicus [4] it was 22%; with Rattus norvegicus [5] it was -11%; with Rattus norvegicus [6], 11%.

In the case of `COC(=O)C(Oc1ccc(F)cc1)c1ccc(Oc2cccc(C(F)(F)F)c2)cc1` (stereo not drawn), the Activity in the test on Rattus norvegicus [1] stood at 32%; with Rattus norvegicus [2], 6%; in the test with Rattus norvegicus [3] it was 4%; with Rattus norvegicus [4], 48%; in the test on Rattus norvegicus [5] it was 27%; in the test on Rattus norvegicus [6], 45%.

On to `COC(=O)C(Oc1cccc(C(C)(C)C)c1)c1ccc(Oc2ccc(Cl)cc2)cc1` (stereo not drawn), for which the Activity in the test on Rattus norvegicus [1] was 41%; with Rattus norvegicus [2], 20%; in the test with Rattus norvegicus [3], 23%; with Rattus norvegicus [4], 63%; with Rattus norvegicus [5] it was 49%; in the test with Rattus norvegicus [6] it was 41%.

In the case of `COC(=O)C(Oc1ccc(C(C)(C)C)cc1)c1ccc(Oc2ccc([N+](=O)[O-])cc2)cc1` (stereo not drawn), the Activity was 10% in the test with Rattus norvegicus [1]; -4% in the test with Rattus norvegicus [2]; -3% with Rattus norvegicus [3]; 51% in the test on Rattus norvegicus [4]; 40% in the test on Rattus norvegicus [5]; 34% with Rattus norvegicus [6].

For the molecule `COC(=O)C(Oc1ccc(C2CCCCC2)cc1)c1ccc(Sc2ccc(Cl)cc2)cc1` (stereo not drawn), the Activity was 19% with Rattus norvegicus [1]; 15% with Rattus norvegicus [2]; 14% in the test on Rattus norvegicus [3]; 45% in the test on Rattus norvegicus [4]; 44% in the test with Rattus norvegicus [5]; 33% in the test on Rattus norvegicus [6].

With `COC(=O)C(Oc1ccc(C(C)(C)C)cc1)c1ccc(Oc2cccc(C(F)(F)F)c2)cc1` (stereo not drawn), the Activity with Rattus norvegicus [1] was found to be 26%; with Rattus norvegicus [2], 35%; in the test with Rattus norvegicus [3] it was 12%; with Rattus norvegicus [4], 77%; with Rattus norvegicus [5], 70%; in the test with Rattus norvegicus [6] it was 52%.

In the case of `COC(=O)C(Oc1ccc(Cl)cc1)c1ccc(Oc2ccc(C#N)cc2)cc1` (stereo not drawn), the Activity is 16% with Rattus norvegicus [1]; 19% in the test with Rattus norvegicus [2]; 20% in the test with Rattus norvegicus [3]; 71% with Rattus norvegicus [4]; 60% with Rattus norvegicus [5]; 50% in the test with Rattus norvegicus [6].

For `COC(=O)C(Oc1ccc(F)cc1)c1ccc(Oc2ccc(S(C)(=O)=O)cc2)cc1` (stereo not drawn), the Activity in the test with Rattus norvegicus [1] is 10%; with Rattus norvegicus [2] it was -1%; in the test with Rattus norvegicus [3] it was -3%; with Rattus norvegicus [4], 3%; with Rattus norvegicus [5], -8%; with Rattus norvegicus [6], 16%.

As for `COC(=O)C(Oc1ccc(Cl)cc1)c1ccc(Sc2ccccc2)cc1` (stereo not drawn), the Activity in the test on Rattus norvegicus [1] came out at 6%; in the test on Rattus norvegicus [2], 6%; in the test on Rattus norvegicus [3], 6%; with Rattus norvegicus [4], 30%; in the test on Rattus norvegicus [5], 47%; in the test on Rattus norvegicus [6], 41%.

As for `COC(=O)C(Oc1ccc(Cl)cc1)c1ccc(Oc2ccc(Cl)cc2)cc1` (stereo not drawn), the Activity in the test with Rattus norvegicus [1] was 33%; in the test on Rattus norvegicus [2], 23%; in the test with Rattus norvegicus [3] it was 16%; with Rattus norvegicus [4] it was 56%; in the test on Rattus norvegicus [5], 48%; with Rattus norvegicus [6], 39%.

In the case of `COC(=O)C(Oc1ccc2ccc(=O)oc2c1)c1ccc(Oc2ccc(Cl)cc2)cc1` (stereo not drawn), the Activity with Rattus norvegicus [1] is -4%; with Rattus norvegicus [2] it was 7%; in the test with Rattus norvegicus [3], -5%; in the test with Rattus norvegicus [4], -16%; with Rattus norvegicus [5], -23%; in the test with Rattus norvegicus [6], 4%.

Turning to `COC(=O)C(Oc1ccc(Cl)c2c1CCCC2)c1ccc(Oc2ccc(Cl)cc2)cc1` (stereo not drawn), the Activity in the test with Rattus norvegicus [1] is listed as 25%; in the test on Rattus norvegicus [2] it was 30%; in the test on Rattus norvegicus [3], -1%; with Rattus norvegicus [4] it was 54%; in the test with Rattus norvegicus [5], 28%; in the test on Rattus norvegicus [6], 24%.

For the molecule `O=C(O)C(Oc1ccccc1)c1ccc(Oc2ccccc2)cc1` (stereo not drawn), the Activity was determined as 22% with Rattus norvegicus [1]; 15% with Rattus norvegicus [2]; 21% in the test on Rattus norvegicus [3]; 51% in the test with Rattus norvegicus [4]; 37% in the test on Rattus norvegicus [5]; 3% in the test on Rattus norvegicus [6].

On to `COC(=O)C(Oc1ccc(Cl)cc1)c1ccc(Oc2ccc(C(C)(C)C)cc2)cc1` (stereo not drawn), for which the Activity with Rattus norvegicus [1] was determined as 7%; in the test with Rattus norvegicus [2] it was 11%; in the test on Rattus norvegicus [3], 17%; in the test with Rattus norvegicus [4], 46%; in the test on Rattus norvegicus [5], 30%; in the test with Rattus norvegicus [6] it was 25%.

`COC(=O)C(Oc1ccc(Cl)c(C)c1)c1ccc(Oc2ccc(Cl)cc2)cc1` (stereo not drawn): the Activity in the test on Rattus norvegicus [1] was 39%; in the test with Rattus norvegicus [2], 34%; with Rattus norvegicus [3], 34%; with Rattus norvegicus [4], 54%; in the test on Rattus norvegicus [5] it was 39%; in the test with Rattus norvegicus [6], 28%.

Take `COC(=O)C(Oc1ccc(C)c(C)c1)c1ccc(Oc2ccc(Cl)cc2)cc1` (stereo not drawn): the Activity in the test with Rattus norvegicus [1] is recorded as 46%; with Rattus norvegicus [2], 28%; in the test on Rattus norvegicus [3], 18%; in the test on Rattus norvegicus [4] it was 63%; with Rattus norvegicus [5] it was 45%; in the test with Rattus norvegicus [6] it was 23%.

With `O=C(O)C(Oc1ccc(F)cc1)c1ccc(Oc2ccc(Cl)cc2)cc1` (stereo not drawn), the Activity with Rattus norvegicus [1] is listed as 29%; in the test on Rattus norvegicus [2], 28%; in the test on Rattus norvegicus [3], 41%; with Rattus norvegicus [4] it was 58%; in the test on Rattus norvegicus [5], 48%; in the test with Rattus norvegicus [6], 20%.

Consider `COC(=O)C(Oc1cccc(Cl)c1)c1ccc(Oc2ccc(Cl)cc2)cc1` (stereo not drawn), for which the Activity in the test on Rattus norvegicus [1] is given as 19%; in the test on Rattus norvegicus [2], 11%; in the test on Rattus norvegicus [3] it was -3%; with Rattus norvegicus [4] it was 50%; in the test on Rattus norvegicus [5], 22%; in the test with Rattus norvegicus [6], 13%.

Take `COC(=O)C(Oc1ccc(C2CCCCC2)cc1)c1ccc(Oc2cccc(C(F)(F)F)c2)cc1` (stereo not drawn): the Activity with Rattus norvegicus [1] amounted to 20%; in the test with Rattus norvegicus [2], 18%; in the test on Rattus norvegicus [3] it was 8%; with Rattus norvegicus [4], 59%; with Rattus norvegicus [5] it was 34%; in the test on Rattus norvegicus [6], 40%.

`CCOP(=O)(OCC)C(Oc1ccc(Cl)cc1)(C(=O)OC)c1ccc(Oc2ccc(Cl)cc2)cc1` (stereo not drawn): the Activity worked out at 43% in the test on Rattus norvegicus [1]; 27% with Rattus norvegicus [2]; 23% in the test with Rattus norvegicus [3]; 60% in the test on Rattus norvegicus [4]; 44% with Rattus norvegicus [5]; 18% with Rattus norvegicus [6].

Regarding `COC(=O)C(Oc1ccc(Cl)cc1)c1ccc(Oc2cccc(C(F)(F)F)c2)cc1` (stereo not drawn), the Activity with Rattus norvegicus [1] worked out at 32%; in the test with Rattus norvegicus [2] it was 31%; in the test on Rattus norvegicus [3] it was 8%; in the test with Rattus norvegicus [4] it was 50%; with Rattus norvegicus [5], 47%; in the test with Rattus norvegicus [6] it was 35%.

For the molecule `COC(=O)C(Oc1ccc(C(C)(C)C)cc1Cl)c1ccc(Oc2ccc(Cl)cc2)cc1` (stereo not drawn), the Activity with Rattus norvegicus [1] is 28%; in the test with Rattus norvegicus [2], 29%; in the test on Rattus norvegicus [3], 17%; in the test with Rattus norvegicus [4], 64%; with Rattus norvegicus [5], 50%; in the test on Rattus norvegicus [6], 25%.

Take `COC(=O)C(Oc1cc(C)c(Cl)c(C)c1)c1ccc(Oc2ccc(Cl)cc2)cc1` (stereo not drawn): the Activity in the test with Rattus norvegicus [1] turned out to be 21%; with Rattus norvegicus [2], 22%; with Rattus norvegicus [3] it was 0%; in the test on Rattus norvegicus [4] it was 66%; with Rattus norvegicus [5] it was 49%; in the test with Rattus norvegicus [6], 33%.

In the case of `COC(=O)C(Oc1ccc(OCc2ccccc2)cc1)c1ccc(Oc2ccc(Cl)cc2)cc1` (stereo not drawn), the Activity was determined as 30% in the test with Rattus norvegicus [1]; 26% in the test with Rattus norvegicus [2]; 13% with Rattus norvegicus [3]; 57% in the test on Rattus norvegicus [4]; 37% in the test on Rattus norvegicus [5]; 29% in the test on Rattus norvegicus [6].

For the molecule `COC(=O)C(Oc1cccc(C(F)(F)F)c1)c1ccc(Oc2ccc(C#N)cc2)cc1` (stereo not drawn), the Activity in the test with Rattus norvegicus [1] is recorded as 32%; with Rattus norvegicus [2], 24%; with Rattus norvegicus [3], 12%; with Rattus norvegicus [4], 50%; in the test with Rattus norvegicus [5], 34%; in the test with Rattus norvegicus [6], -37%.

Regarding `COC(=O)C(Oc1ccc(C(C)(C)C)cc1)c1ccc(Oc2ccc(Cl)c3ccccc23)cc1` (stereo not drawn), the Activity in the test on Rattus norvegicus [1] amounted to 23%; in the test on Rattus norvegicus [2] it was 24%; with Rattus norvegicus [3], 16%; in the test with Rattus norvegicus [4] it was 56%; with Rattus norvegicus [5] it was 39%; in the test with Rattus norvegicus [6], 29%.

As to `COC(=O)C(C)(Oc1ccc(Cl)cc1)c1ccc(Oc2ccc(Cl)cc2)cc1` (stereo not drawn), the Activity with Rattus norvegicus [1] is 39%; in the test on Rattus norvegicus [2], 14%; with Rattus norvegicus [3], 9%; in the test on Rattus norvegicus [4], 63%; in the test on Rattus norvegicus [5], 44%; in the test on Rattus norvegicus [6] it was 39%.

Consider `COC(=O)C(Oc1ccccc1)c1ccc(Oc2ccccc2)cc1` (stereo not drawn), for which the Activity was determined as 21% in the test on Rattus norvegicus [1]; 19% with Rattus norvegicus [2]; 10% in the test with Rattus norvegicus [3]; 58% in the test with Rattus norvegicus [4]; 49% in the test with Rattus norvegicus [5]; 46% with Rattus norvegicus [6].

Source of the values: ChEMBL document CHEMBL3244011, “(Aryloxy)[p-(aryloxy)phenyl]- and (aryloxy)[p-(arylthio)phenyl]acetic acids and esters as hypolipidemic agents” (1979).
